Screening results (PubChem)
MC4R barr agon: MC4R agonists recruiting beta-arrestin, primary screen, cell-based, luminescence, agonist arm of biased-ligand search; U2OS MC4R beta-arrestin complementation; percent of melanotan II response, DMSO zero; activation, % at 8.9 µM; 0.98% of 360,000 active; AID 540308, 2011;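 active means activation above a per-plate cutoff, the mean activation of sample wells on that plate plus 3 SD, cut at about 8% in these data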
Target sequence (P32245 whole entry, looked up): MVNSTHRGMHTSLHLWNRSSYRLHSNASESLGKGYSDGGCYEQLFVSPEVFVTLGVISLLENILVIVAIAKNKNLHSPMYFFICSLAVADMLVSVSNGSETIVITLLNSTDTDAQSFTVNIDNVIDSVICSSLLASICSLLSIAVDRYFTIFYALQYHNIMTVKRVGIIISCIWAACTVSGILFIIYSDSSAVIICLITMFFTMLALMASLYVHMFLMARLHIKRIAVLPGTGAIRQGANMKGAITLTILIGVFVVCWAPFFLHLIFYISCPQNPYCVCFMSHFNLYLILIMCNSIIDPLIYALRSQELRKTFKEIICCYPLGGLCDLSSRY
Myeloid diff 2: induction of myeloid progenitor differentiation, primary screen, cell-based, flow cytometry, MLPCN library | calls only at 10 µM | 1% of 360,000 active | ER-HoxA9 myeloid progenitors, lysozyme-GFP differentiation;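 active means normalized GFP-positive differentiation at or above the plate's own cutoff, the solvent-only control mean plus 3 SD; inconclusive means no clear call, values can overlap the other calls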;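 further: cells exposed to compound for four days before flow analysis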
MC4R antagonist: MC4R antagonists of cAMP signaling, primary screen, cell-based, TR-FRET, antagonist arm of biased-ligand search; Melanocortin receptor 4 (Homo sapiens), P32245; MC4R-expressing cells, MTII-stimulated cAMP, LANCE TR-FRET; inhibition, % at 6.5 µM; 0.48% of 360,000 active;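 active means inhibition above its plate's cutoff, the mean of tested wells on that plate plus 3 SD, cut at about 29% in these data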;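 further: 0% = Melanotan II alone and 100% = Melanotan II plus saturating MCL0020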
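Test system: U2OS cells stably expressing human melanocortin 4 receptor (MC4R); also added: Melanotan II challenge; compound: 6.5 µM single dose; timing: 30-min compound preincubation, 1-h Melanotan II challenge, 1-h detection, room temperature; signal: Eu-cAMP/anti-cAMP TR-FRET, emission 671 nm; repeats: one well per compound, no replicates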
Exocytosis inh: LAMP-1 surface exposure blockers, TALL-104 cells – cell-based, flow cytometry, MLPCN library, primary screen. 0.66% of 360,000 active. TALL-104 LAMP-1 surface exposure; cells stimulated with thapsigargin and PMA. inhibition, % at 10 µM;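 active means inhibition above about 55%, limit read from the data; inconclusive means no clear call, values can overlap the other calls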
EBI2 block: EBI2 receptor antagonists, beta-arrestin recruitment, primary screen, cell-based, luminescence, 7a,25-OHC stimulation, uHTS; inhibition, % at 5 µM; 7a,25-OHC stimulated; 0.81% of 360,000 active; G-protein coupled receptor 183 (Homo sapiens), P32249; in the data active means inhibition above about 38%;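 further: enzyme fragment complementation signal reports receptor beta-arrestin coupling in cells; 0% = agonist plus DMSO wells and 100% = wells without agonist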
Target sequence (P32249 whole entry, looked up, the tested form may be a part): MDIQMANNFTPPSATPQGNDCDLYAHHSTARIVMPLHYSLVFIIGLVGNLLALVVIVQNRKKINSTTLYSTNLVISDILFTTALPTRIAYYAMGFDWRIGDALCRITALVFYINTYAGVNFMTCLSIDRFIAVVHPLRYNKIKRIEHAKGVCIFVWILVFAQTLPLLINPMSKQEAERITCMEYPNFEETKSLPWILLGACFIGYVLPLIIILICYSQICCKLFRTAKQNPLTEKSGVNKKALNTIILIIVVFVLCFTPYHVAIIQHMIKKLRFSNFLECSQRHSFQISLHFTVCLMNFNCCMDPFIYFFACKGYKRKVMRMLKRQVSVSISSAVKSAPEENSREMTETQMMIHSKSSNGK
EBI2 conf: EBI2 antagonist hit retest, beta-arrestin, confirmation, cell-based, single concentration, luminescence, 7a,25-OHC stimulation; 7a,25-OHC antagonism; 29% of 2,400 active; inhibition, % at 5 µM; shares compounds with EBI2 block;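 active means inhibition of at least 50%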
EBI2 ag: EBI2 agonist activity of antagonist hits, confirmation, counter-screen for EBI2 antagonist project, cell-based, single concentration, agonist mode, luminescence; EBI2-expressing cells, 60 min; 0% vehicle, 100% 7α,25-dihydroxycholesterol control; shares compounds with EBI2 block; 2,400 tested, under 10 active; activation, % at 5 µM;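 active means activation of at least 50%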
bGal counter: E. coli beta-galactosidase enzyme inhibition, confirmation, counter-screen for EBI2 antagonist project, biochemical, luminescence, single concentration. shares compounds with EBI2 block. purified beta-galactosidase, luminescent Galacton Star, 15 min. inhibition, % at 5 µM. 1% of 2,400 active;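 active means replicate-average signal at least 3 plate SD below neutral wells, shown as high inhibition, flagging enzyme-inhibiting false positives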;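 further: 0% = DMSO wells with enzyme and 100% = wells lacking enzyme; higher means stronger loss of beta-gal luminescence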
The depositor's hits bear a star; i = inactive; ? = inconclusive; nt = no result shown. This is a sample that favours compounds with a hit; in the whole collection about 3.7% have one here.

SMILES | MC4R barr agon | Myeloid diff 2 | MC4R antagonist | Exocytosis inh | EBI2 block | EBI2 conf | EBI2 ag | bGal counter
O=c1[nH]cc(NCCNc2ncc(C(F)(F)F)cc2Cl)c(=O)[nH]1 | 1 | i | -6 | -1 | -8 | nt | nt | nt
COc1cccc2nc3c(C(=O)NCCN(C)C)cccc3cc12 | 0 | nt | -22 | 16 | -14 | nt | nt | nt
COc1ccc(N2CC(C(=O)N3CCc4ccccc43)CC2=O)cc1 (stereo not given) | -3 | i | 2 | 0 | 4 | nt | nt | nt
COCCN1C(=O)COc2ccccc2C1C(=O)Nc1ccc2c(c1)OCCO2 (stereo not given) | nt | i | nt | -5 | -2 | nt | nt | nt
Cc1ccc(C(=O)NNC(=O)CSc2nnc(-c3ccccc3)n2Cc2ccccc2)cc1 | -3 | i | 18 | -3 | 96* | 89* | 0 | 4
O=C(c1cc2c(s1)-c1ccccc1OC2)N1CCN(c2ccccn2)CC1 | 0 | i | 9 | -3 | 45* | 34 | 0 | -7
COc1ccc(N2CCN(C(=O)c3ccc4c(c3)CC(c3ccccc3)OC4=O)CC2)cc1 (stereo not given) | -1 | i | 13 | -1 | 91* | 78* | 0 | 6
CC(=O)N/C(=C\c1ccc(Br)s1)C(=O)O | -4 | i | -7 | 2 | 4 | nt | nt | nt
COc1ccc([C@H]2C[C@@H](n3cc(COC(=O)c4ccccc4)nn3)[C@H](O)CN2C(=O)C2CCCCC2)cc1 | 2 | i | 10 | 0 | 7 | nt | nt | nt
CCCCCn1c(SCc2ccncc2)nc2cc(C(=O)NCc3ccco3)ccc2c1=O | -1 | i | 18 | 7 | 38* | 21 | 0 | 6
CCOC(=O)C1CCN(C(=O)CSc2ccc(Br)cc2)CC1 | -3 | i | 4 | 6 | 84* | 54* | 1 | 5
COc1ccccc1N1CCN(C(=O)c2cc(-c3cccs3)on2)CC1 | -3 | i | 7 | -6 | 67* | 52* | 3 | 11
O=C(CSc1ccc(Br)cc1)N1CCN(C(=O)c2ccco2)CC1 | 2 | i | 9 | -3 | 83* | 69* | 0 | 2
CC1CCN(S(=O)(=O)c2ccc3c(c2)C(Cl)(Cl)C(=O)N3)CC1 | 3 | i | 4 | 19 | -33 | nt | nt | nt
Cc1ccc(N/C=C(\C#N)c2ccc(OCCCF)cc2)cc1 | 1 | i | 3 | 0 | 81* | 52* | -1 | -15
CC(Cc1ccsc1)NC(=O)CCc1nnc(COc2ccccc2)o1 (stereo not given) | -2 | i | -5 | -6 | 8 | nt | nt | nt
Cc1ccc(-c2nc3c4ccccc4ccn3c2CC2CCCCC2)cc1 | nt | i | nt | -4 | 4 | nt | nt | nt
CC1CCN(S(=O)(=O)c2nnc(NC(=O)c3ccccc3Br)s2)CC1 | -1 | i | -1 | 0 | 1 | nt | nt | nt
COc1ccc(Cl)cc1NC(=O)CC(=O)Nc1cc(Cl)ccc1OC | 4 | i | 3 | 4 | 8 | nt | nt | nt
N/C(=N\OC(=O)c1ccc([N+](=O)[O-])cc1)c1cccnc1 | -3 | i | -2 | -3 | -19 | nt | nt | nt
Cc1cc(SCC(=O)N/N=C/c2cccnc2)nc2c(C)cccc12 | -4 | i | -2 | 7 | 65* | 23 | 1 | 7
Cc1ccc(S(=O)(=O)N2CCCC(C(=O)NCCc3ccc(Cl)cc3)C2)cc1 (stereo not given) | -1 | i | 17 | -11 | 30 | nt | nt | nt
CC(=O)N1c2c(ccc3ccccc23)C(C)CC12CCCCC2 (stereo not given) | 0 | i | 0 | 28 | 20 | nt | nt | nt
CC(=O)c1ccc(Nc2nc(-c3sc(C)nc3C)cs2)cc1 | 1 | ? | -5 | -16 | 51* | 38 | 1 | 11
C[C@@H]1CN([C@@H](C)CO)C(=O)CCCn2nncc2CO[C@@H]1CN(C)S(=O)(=O)c1cccc(F)c1 | 0 | i | 3 | 0 | 64* | 32 | -1 | -14
SMILES | MC4R barr agon | Myeloid diff 2 | MC4R antagonist | Exocytosis inh | EBI2 block | EBI2 conf | EBI2 ag | bGal counter
C=CCc1cccc(/C=N/NC(=O)C(=O)Nc2ccc(C)cc2)c1O | 0 | i | -4 | 0 | 4 | nt | nt | nt
CCOC(=O)C1CCN(C(=O)c2cc3ccc(OC)cc3[nH]2)CC1 | 0 | i | 17 | -3 | 38* | 25 | 1 | 7
COc1ccccc1-n1c(SC)nc2c(sc(=S)n2-c2ccccc2)c1=O | -1 | i | -1 | -10 | -2 | nt | nt | nt
C/C(=N\NC(=O)COc1ccccc1-c1ccccc1)c1ccccn1 | -3 | nt | -6 | 8 | 62* | 71* | -1 | 5
COc1ccc(-c2c(C(=O)c3ccccc3)[nH]c(N)c2C(=O)c2ccc(Br)cc2)cc1OC | nt | i | nt | -3 | 42* | 41 | -2 | 0
CC(C)Nc1ncnc2c1ncn2[C@H]1CN(Cc2ccc(F)cc2)C[C@@H](CO)O1 | -1 | i | 12 | -1 | 47* | 50* | 0 | 7
CN(C)N1C(N)=C(C#N)C(c2ccc(Br)cc2)C2=C1CC(C)(C)CC2=O (stereo not given) | -1 | i | 14 | 6 | 0 | nt | nt | nt
CN(Cc1ccc(Cl)c(Cl)c1)C(=O)c1cccc(S(=O)(=O)N2CCN(Cc3ccccc3)CC2)c1 | -1 | i | 4 | -6 | 58* | 28 | 1 | 6
Cc1nc(CS(=O)(=O)c2ccccc2)cc(Sc2ccc(Cl)cc2Cl)n1 | 3 | i | 8 | -3 | 75* | 53* | -1 | 8
CC1CCCCN1C(=S)Nc1ccc(OC(F)F)cc1 (stereo not given) | 1 | i | -3 | 4 | 50* | 1 | -1 | -14
C[C@@H]1CN([C@H](C)CO)C(=O)CCCn2nncc2CO[C@@H]1CN(C)S(=O)(=O)c1cccc(F)c1 | -1 | i | 3 | 0 | 56* | 27 | 0 | 5
COc1ccc(NS(=O)(=O)c2ccc3c(c2)oc(=O)n3C)c(OC)c1 | -1 | i | 6 | 3 | -1 | nt | nt | nt
COc1ccc(N/C=C(\C#N)c2ccc(OCCCF)cc2)cc1 | 0 | i | 1 | -4 | 72* | 37 | -1 | -12
O=C(NCC(O)c1nc2ccccc2[nH]1)c1cc([N+](=O)[O-])ccc1F (stereo not given) | nt | i | nt | -2 | -9 | nt | nt | nt
O=C(/C=C/c1ccco1)N1CCN(S(=O)(=O)/C=C/c2ccccc2)CC1 | -1 | i | 10 | 1 | 79* | 48 | 3 | 2
